Series [1] is described as follows: Intrinsic clearance in human hepatic microsomes assessed per mg protein up to 30 mins in presence of NADPH by UPLC-MS method. It is filed as ADME. Particulars: liver microsomes, read-out: CLH. Put shortly:
(§1)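 Hepatic microsomes (male CD1 mouse, male Sprague-Dawley rat, or pooled human) at 0.25 mg/mL protein, substrate 0.5 µM, 1 mM NADPH; samples at 0, 5, 10, 20, 30 min, quenched with 1 volume CH3CN, centrifuged, supernatant by UPLC/HRMS. % remaining vs T0 (analyte/internal standard ratio); k from ln(% stability) vs time; InC = k/protein concentration × 1000.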

Series [2] in a line: Intrinsic clearance in CD1 mouse hepatic microsomes assessed per mg protein up to 30 mins in presence of NADPH by UPLC-MS method. It is filed as ADME. The note with it: liver microsomes, read-out: CLH. Put shortly:
as §1

For the next series, the species on record is Rattus norvegicus. Put plainly: Displacement of [3H]flunitrazepam from CBR in rat cerebral cortex membranes at 1 uM relative to control. Type of series: cell membranes. The note with it: Membrane.
Series [3] in a line: Intrinsic clearance in Sprague-Dawley rat hepatic microsomes assessed per mg protein up to 30 mins in presence of NADPH by UPLC-MS method. It is filed as ADME. The note with it: liver microsomes, read-out: CLH. Put shortly:
as §1

The target of a further series is Translocator protein (Rattus norvegicus, UniProt P16257). Put plainly: Displacement of [3H]PK11195 from TSPO in rat heart membranes after 15 mins by scintillation counting method. Type of series: cell membranes, Membrane.
Series [4] is described as follows: n-Octanol-buffer partition coefficient, log D of the compound at pH 7.4 by HPLC method. It is filed as physicochemical.

15 compounds from ChEMBL document CHEMBL3877263, “Synthesis and in vitro characterization of novel fluorinated derivatives of the translocator protein 18 kDa ligand CfO-DPA-714” (Eur J Med Chem, 2017) can be followed below.

Chain of Translocator protein (P16257 whole entry, looked up): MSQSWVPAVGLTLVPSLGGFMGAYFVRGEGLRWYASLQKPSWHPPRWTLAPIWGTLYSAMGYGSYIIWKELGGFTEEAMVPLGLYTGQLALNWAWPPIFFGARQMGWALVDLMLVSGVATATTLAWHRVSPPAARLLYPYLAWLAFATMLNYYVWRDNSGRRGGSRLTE

`CCN(CC)C(=O)Cc1c(-c2ccc(OCCF)cc2)nn2c(C)cc(C)nc12` [DPA-714]: the microsomal CLint in series [1] was 68 µL/min/mg; in series [2] it was 408 µL/min/mg; in series [3], above 1000 µL/min/mg. Further, the inhibition in the series listed under Rattus norvegicus came to 0%.
In the series listed under Rattus norvegicus, `Cc1cc(C)n2nc(-c3ccc(CCCF)cc3)c(CC(=O)N3CCOCC3)c2n1` yielded an inhibition of 0%. Moreover, the affinity at Translocator protein corresponds to a Ki of 27 nM. In addition, in series [4], the logD was 2.56.
Turning to `CCCN(C)C(=O)Cc1c(-c2ccc(CCCF)cc2)nn2c(C)cc(C)nc12`, the results for the microsomal CLint in series [1], in series [2] and in series [3] were 321 µL/min/mg, 781 µL/min/mg and above 1000 µL/min/mg, respectively. This compound also showed an inhibition in the series listed under Rattus norvegicus of 0%. This compound displayed a Ki on Translocator protein of 0.25 nM. In addition, the log distribution coefficient (logD) in series [4] worked out at 3.65.
With `Cc1cc(C)n2nc(-c3ccc(CCCF)cc3)c(CC(=O)N3CCNCC3)c2n1`, the inhibition in the series filed under Rattus norvegicus turned out to be 0%. This compound also showed a Ki at Translocator protein of 260 nM. The compound further returned a logD in series [4] of 0.87.
In the same order, the values of `Cc1cc(C)n2nc(-c3ccc(CCCF)cc3)c(CC(=O)NC3CC3)c2n1` are 0%, 17 nM and 2.69.
In the case of `Cc1cc(C)n2nc(-c3ccc(CCCF)cc3)c(CC(=O)N(C)Cc3ccccn3)c2n1`, the figures for the microsomal CLint in series [1], in series [2] and in series [3] were 270 µL/min/mg, 947 µL/min/mg and 610 µL/min/mg, respectively. The compound also had an inhibition in the series filed under Rattus norvegicus of 0%. Further, on Translocator protein, affinity was put at a Ki of 1.2 nM. This compound had a logD in series [4] of 3.16.
In the case of `CCCN(CCC)C(=O)Cc1c(-c2ccc(CCCF)cc2)nn2c(C)cc(C)nc12`, the microsomal CLint in series [1], in series [2] and in series [3] was above 1000 µL/min/mg throughout. This compound registered an inhibition in the series filed under Rattus norvegicus of 0%. At Translocator protein, the inhibition constant (Ki) turned out to be 0.26 nM. In addition, the log distribution coefficient (logD) in series [4] worked out at 4.39.
As to `Cc1cc(C)n2nc(-c3ccc(CCCF)cc3)c(CC(=O)N(C)CCc3ccccc3)c2n1`, the microsomal CLint in series [1], in series [2] and in series [3] was above 1000 µL/min/mg throughout. In the series listed under Rattus norvegicus, this compound registered an inhibition of 0%. On Translocator protein, the affinity, expressed as Ki, was 1.1 nM. This compound also registered a logD in series [4] of 4.08.
Turning to `CCN(CC)C(=O)Cc1c(-c2ccc(CCCF)cc2)nn2c(C)cc(C)nc12`, the figures for the microsomal CLint in series [1], in series [2] and in series [3] were 241 µL/min/mg, 865 µL/min/mg and above 1000 µL/min/mg, respectively. Moreover, in the series listed under Rattus norvegicus, the inhibition was found to be 0%. The compound also registered a pH-dependent lipophilicity (logD) in series [4] of 3.51.
The compound `Cc1cc(C)n2nc(-c3ccc(CCCF)cc3)c(CC(=O)N(C)C)c2n1` came in with an inhibition in the series filed under Rattus norvegicus of 2%. At Translocator protein, this compound yielded a Ki of 15 nM. The compound also returned a logD in series [4] of 2.68.
In the case of `Cc1cc(C)n2nc(-c3ccc(CCCF)cc3)c(CC(=O)N(C)Cc3ccccc3)c2n1`, the microsomal CLint in series [1], in series [2] and in series [3] was above 1000 µL/min/mg in each case. This compound had an inhibition in the series listed under Rattus norvegicus of 0%. Besides, affinity on Translocator protein was put at a Ki of 0.3 nM. In series [4], the logD was determined as 3.98.
Take `Cc1cc(C)n2nc(-c3ccc(CCCF)cc3)c(CC(=O)N3CCCCC3)c2n1`: the microsomal CLint in series [1] is 424 µL/min/mg; in series [2] it was 931 µL/min/mg; in series [3], above 1000 µL/min/mg. This compound came in with an inhibition in the series listed under Rattus norvegicus of 0%. For the same compound, the affinity at Translocator protein corresponds to a Ki of 2.2 nM. For the same compound, the logD in series [4] is 3.56.
In the series listed under Rattus norvegicus, `Cc1cc(C)n2nc(-c3ccc(CCCF)cc3)c(CC(=O)N3CCCC3)c2n1` yielded an inhibition of 0%. Further, on Translocator protein, affinity was put at a Ki of 26 nM. In series [4], this compound returned a logD of 3.04.
For `Cc1cc(C)n2nc(-c3ccc(CCCF)cc3)c(CC(=O)N(C)Cc3cccnc3)c2n1`, the microsomal CLint in series [1] is 862 µL/min/mg; in series [2], above 1000 µL/min/mg; in series [3], above 1000 µL/min/mg. This compound also gave an inhibition in the series listed under Rattus norvegicus of 0%. Besides, the Ki at Translocator protein was determined as 2.8 nM. In series [4], this compound yielded a logD of 2.61.
In the series listed under Rattus norvegicus, `Cc1cc(C)n2nc(-c3ccc(CCCF)cc3)c(CC(=O)N3CCC3)c2n1` returned an inhibition of 0%. On Translocator protein, this compound came in with a Ki of 32 nM. The same compound yielded a logD in series [4] of 2.73.
